Compound activity as filed in PubChem.
An excerpt weighted towards active compounds, which were near 0.55% of everything screened.
V1aR counter: activates human V1a receptor in oxytocin agonist counter-screen | AID 2797 | 0.25% of 320,000 active | P37288 | activation, % at 3 µM | CHO-V1R cells, Fluo-8 calcium fluorescence, agonist mode; 0% DMSO, 100% 3 nM vasopressin;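 active = activation above the mean activation of all tested compounds plus 3 SD, per screening run, cut at about 20% in these data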;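 note: signal is peak over basal fluorescence ratio across a 100 second FLIPR read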
Target sequence (P37288 whole entry, looked up): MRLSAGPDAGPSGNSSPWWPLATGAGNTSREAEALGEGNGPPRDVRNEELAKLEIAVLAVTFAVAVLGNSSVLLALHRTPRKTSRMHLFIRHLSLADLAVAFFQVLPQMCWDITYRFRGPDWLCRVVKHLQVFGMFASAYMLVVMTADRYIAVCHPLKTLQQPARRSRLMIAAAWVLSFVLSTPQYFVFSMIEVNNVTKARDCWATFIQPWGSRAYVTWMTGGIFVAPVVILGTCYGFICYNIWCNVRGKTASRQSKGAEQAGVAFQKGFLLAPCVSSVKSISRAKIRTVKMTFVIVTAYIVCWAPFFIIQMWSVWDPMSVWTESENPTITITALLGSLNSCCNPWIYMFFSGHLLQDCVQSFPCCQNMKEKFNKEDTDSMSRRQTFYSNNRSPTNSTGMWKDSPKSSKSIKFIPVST
TRPML3 agonist: activates the human TRPML3 channel | HEK293 TRPML3-YFP, Fluo-8 calcium fluorescence; 100% = the carbachol control signal | activation, % at 3 µM | 0.29% of 220,000 active;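 active = activation above its plate's cutoff, the mean activation of the plate's test wells plus 3 SD, cut at about 12% in these data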
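Test system: TRPML3-YFP stable HEK293 cells. Doses: single point at 3 µM. Incubation: dye loading 1 h 37 °C then 30 min ambient, 125 s read. Signal: Fluo-8 calcium dye fluorescence, ex 470-495, em 515-575 nm. Measure: percent activation from peak-to-basal fluorescence ratio, scaled between DMSO and carbachol.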
OXTR potentiator: human OXTR potentiation | P30559 | CHO-OTR cells, Fluo-8 calcium fluorescence, potentiator mode; 0% = oxytocin EC15, 100% = EC100 | activation, % at 3 µM | 0.061% of 320,000 active | AID 2445;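 active = activation above that plate's cutoff, the mean activation of tested compounds plus 3 SD, cut at about 6.6% in these data, passing the limit was not always enough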
Target sequence (P30559 whole entry, looked up): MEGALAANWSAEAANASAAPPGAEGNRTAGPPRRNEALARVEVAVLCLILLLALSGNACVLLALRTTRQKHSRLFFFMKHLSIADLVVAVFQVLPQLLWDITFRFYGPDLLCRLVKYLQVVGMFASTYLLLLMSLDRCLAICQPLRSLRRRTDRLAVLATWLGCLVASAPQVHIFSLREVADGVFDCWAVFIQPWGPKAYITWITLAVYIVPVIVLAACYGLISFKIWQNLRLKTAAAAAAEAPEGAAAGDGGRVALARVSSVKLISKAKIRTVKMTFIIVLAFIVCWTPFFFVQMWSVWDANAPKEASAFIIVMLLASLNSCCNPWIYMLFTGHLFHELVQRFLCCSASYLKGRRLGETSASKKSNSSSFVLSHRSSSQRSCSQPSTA
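Measured by – Fluo-8 calcium dye fluorescence · Test system – human OTR in CHO cells · Dosing – one concentration, 3.0 µM compound · Controls – EC15 oxytocin alone as 0%, 75 nM oxytocin as 100% · Evaluation – normalized max/min fluorescence ratio, % activation · Timing – 6 min pre-incubation, 100 s read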
zfTRPN1 agonist: zebrafish TRPN1 (NompC) channel agonism | HEK293 zebrafish TRPN1-YFP, Fluo-8 calcium fluorescence; 100% = response to 87 µM carbachol | activation, % at 3 µM | 0.18% of 220,000 active | AID 1424;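 active = activation above its plate's cutoff, the mean activation of test wells on that plate plus 3 SD, cut at about 19% in these data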
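Material: zebrafish TRPN1-YFP in HEK293 cells; Doses: single test compound dose, 3 µM nominal, 0.3% DMSO; Timing: dye loading 1 h at 37 °C, then 30 min room temperature; Technique: intracellular calcium fluorescence with Fluo-8; Benchmarks: high carbachol 87 µM, low DMSO alone.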
OXTR ag: activates the human oxytocin receptor; CHO-OTR cells, Fluo-8 calcium fluorescence; normalized: DMSO 0%, oxytocin 100%; AID 2435; P30559; 0.32% of 320,000 active; activation, % at 3 µM;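 active = activation above the mean of all tested compounds plus 3 SD, cutoff set per screening run, cut at about 20% in these data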;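 note: peak over basal fluorescence ratio from a 100 s FLIPR kinetic read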
TRPN1 ag 2: activates zebrafish TRPN1, counter-screen for TRPML3 agonists. shares compounds with TRPML3 agonist. HEK293 zebrafish TRPN1-YFP, Fluo-8 calcium fluorescence; scaled: carbachol wells 100%, DMSO wells 0%. activation, % at 3 µM. 10% of 310 active. AID 1525;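 active = mean activation over replicates above a set limit taken from the earlier TRPN1 channel primary screen, cut at about 19% in these data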
TRPML3 ag conf: confirmation of human TRPML3 channel agonists. shares compounds with TRPML3 agonist. activation, % at 3 µM. HEK293 TRPML3-YFP, Fluo-8 calcium fluorescence; 100% set by carbachol, 0% by DMSO. 80% of 310 active;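 active = activation above a set limit derived from the earlier primary screen, cut at about 12% in these data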
Of the large screens only hits and unclear results are named; the others gave an inactive call (follow-up assays come after a bar, where shown).

On1onc2c3cc(-c4ccccc4)nc3ccc21	TRPML3 agonist 12 | TRPN1 ag 2 inactive | TRPML3 ag conf inactive
COc1ccc(CC(=O)Nc2nccs2)cc1S(=O)(=O)N1CCOCC1	none (no result: TRPML3 agonist, zfTRPN1 agonist)
COc1ccc2ncc(OC(C)=O)cc2c1	none
CC1CC(C)CN(C(=O)COC(=O)c2ccc3c(c2)OCCO3)C1 (stereo not drawn)	none (no result: TRPML3 agonist, zfTRPN1 agonist)
CC(=O)Nc1ccc(NC(=O)c2cccc3ccccc23)cc1	none (no result: TRPML3 agonist, zfTRPN1 agonist)
O=C(NC(=S)NNC(=O)c1cccs1)c1ccc(Br)o1	TRPML3 agonist 12 | TRPN1 ag 2 inactive | TRPML3 ag conf 22
Cc1ccc(S(=O)(=O)c2c(C)nn(C(C)(C)C)c2OC(=O)C2CCCC2)cc1	TRPML3 agonist 32 | TRPN1 ag 2 inactive | TRPML3 ag conf 24
CCC(CC)NC(=O)c1nn(Cc2ccccc2)c(=O)c2ccccc12	none (no result: TRPML3 agonist, zfTRPN1 agonist)
CC(OC(=O)c1cc(=O)[nH]c2ccccc12)C(=O)N1C(C)CCCC1C (stereo not drawn)	none (no result: TRPML3 agonist, zfTRPN1 agonist)
CSc1nc2ccccc2nc1N(C)S(=O)(=O)c1ccc(C)cc1	TRPML3 agonist 21 | TRPN1 ag 2 inactive | TRPML3 ag conf 26
CCCOc1cc(C)c(Cl)cc1S(=O)(=O)N(CC)CC	TRPML3 agonist 26 | TRPN1 ag 2 inactive | TRPML3 ag conf 97
COc1ccc(CCN2C(=O)CSC2=Nc2ccc(C(C)C)cc2)cc1OC	TRPML3 agonist 13 | TRPN1 ag 2 inactive | TRPML3 ag conf 14
CCCCC#Cc1cncc(C(=O)N/N=C/c2cccc(OC)c2)c1	none
CCC1(c2ccc(OC)cc2)NC(=O)N(CC(=O)c2ccc3c(c2)OCCO3)C1=O (stereo not drawn)	none (no result: TRPML3 agonist, zfTRPN1 agonist)
CCN(CC)S(=O)(=O)c1ccc(C)c(N=C=S)c1	none
O=C1C=C(O)CC(c2ccc(Cl)c(Cl)c2)C1 (stereo not drawn)	none
COc1ccc(NC(=O)CSc2nc(N)c(NC(=O)c3ccccc3F)c(=O)[nH]2)cc1	none (no result: TRPML3 agonist, zfTRPN1 agonist)
Cc1cc(N2C(=O)C3C4c5ccccc5C(c5ccccc54)C3C2=O)no1 (stereo not drawn)	TRPML3 agonist 13 | TRPN1 ag 2 inactive | TRPML3 ag conf inactive
CCOC(=O)c1sc(NC(=O)CN2CCN(c3ccccc3)CC2)nc1C	none (no result: TRPML3 agonist, zfTRPN1 agonist)
CCOC(=O)CSc1nc2c(sc(=S)n2-c2ccccc2OC)c(=O)n1Cc1ccco1	TRPML3 agonist 40 | TRPN1 ag 2 inactive | TRPML3 ag conf 59
Cc1ccc(C(=O)CSC2=C(C#N)C(c3ccco3)CC(=O)N2)c(C)c1 (stereo not drawn)	V1aR counter 53, TRPML3 agonist 16, OXTR ag 52 | TRPN1 ag 2 inactive | TRPML3 ag conf inactive
Cc1ccc(-n2nc3c(N4CCN(c5ccccc5)CC4)nnc(C)c3c2C)cc1	none (no result: V1aR counter, OXTR potentiator, OXTR ag)
COc1ccccc1NS(=O)(=O)c1cccc(C(=O)NCC(c2ccc(F)cc2)N2CCOCC2)c1 (stereo not drawn)	none (no result: TRPML3 agonist, zfTRPN1 agonist)
O=C(C1CCN(S(=O)(=O)N2CCOCC2)CC1)N1CCOCC1	TRPML3 agonist 16 | TRPN1 ag 2 inactive | TRPML3 ag conf inactive
Cc1ccc(S(=O)(=O)N(C)c2ccccc2)cc1	TRPML3 agonist 17 | TRPN1 ag 2 inactive | TRPML3 ag conf inactive
CCO/C([O-])=N/c1sn[n+](C)c1C	none
CCOc1ccccc1N1CCN(S(=O)(=O)c2ccc(Cl)s2)CC1	TRPML3 agonist 38 | TRPN1 ag 2 inactive | TRPML3 ag conf 27
CCOc1cc(S(=O)(=O)N2CCCCCC2)ccc1F	TRPML3 agonist 15 | TRPN1 ag 2 inactive | TRPML3 ag conf 22
C#CCOc1nc(C)cc(C)c1S(=O)(=O)c1ccccc1C	TRPML3 agonist 41 | TRPN1 ag 2 inactive | TRPML3 ag conf 61
C[C@H](CO)N1C[C@H](C)[C@@H](CN(C)Cc2ccc3c(c2)OCO3)Oc2ccc(NS(C)(=O)=O)cc2C1=O	none (no result: TRPML3 agonist, zfTRPN1 agonist)
O=S(=O)(Cc1cc(Cl)nc(-c2ccccc2)n1)c1ccccc1	TRPML3 agonist 19 | TRPN1 ag 2 inactive | TRPML3 ag conf 35
COc1ccc2c(c1)C(C)CC(C)(C)N2C(=O)CSc1nc2ccccc2s1 (stereo not drawn)	TRPML3 agonist 18 | TRPN1 ag 2 inactive | TRPML3 ag conf 33
Cc1cc(C)c(S(=O)(=O)c2c(C)cccc2C)c(OCC(C)C)n1	TRPML3 agonist 12 | TRPN1 ag 2 inactive | TRPML3 ag conf 43
O=c1cc(C(F)(F)F)[nH]c2c(C(F)(F)F)cccc12	TRPML3 agonist 15 | TRPN1 ag 2 29 | TRPML3 ag conf 13
CC1CCCN(CCOc2ccc3ccccc3c2Br)C1 (stereo not drawn)	none
Cc1ccc(-n2nc3c(Cl)nnc(C)c3c2C)cc1	TRPML3 agonist 13 | TRPN1 ag 2 inactive | TRPML3 ag conf inactive
O=C(NNC(=O)c1ccccc1[N+](=O)[O-])c1ccc(NS(=O)(=O)c2cccs2)cc1	none (no result: TRPML3 agonist, zfTRPN1 agonist)
COc1ccc(/C=C(/NC(=O)c2ccccc2)C(=O)N2CCCCC2)cc1OC	none (no result: TRPML3 agonist, zfTRPN1 agonist)
CCOC(=O)c1sc(NC(=O)c2cc(-c3ccc(C)cc3)nc3ccccc23)c(C#N)c1C	none
CC1CCCCC1NC(=O)COC(=O)c1ccc2c(c1)NC(=O)CS2 (stereo not drawn)	none (no result: TRPML3 agonist, zfTRPN1 agonist)
COc1cc(OC)c(/C=C2\SC(=O)N(CC(=O)Nc3ccccc3F)C2=O)c(OC)c1	none (no result: TRPML3 agonist, zfTRPN1 agonist)
CC(O)CNCc1ccc(-c2ccccc2)cc1 (stereo not drawn)	none
COc1ccccc1N(C)S(=O)(=O)c1ccc(Cl)c(C(=O)OCc2c(C)noc2C)c1	TRPML3 agonist 41 | TRPN1 ag 2 inactive | TRPML3 ag conf 39
Cc1ccccc1OCC(=O)Nc1cc(S(=O)(=O)N2CCCCC2)ccc1N1CCN(C)CC1	TRPML3 agonist 21 | TRPN1 ag 2 inactive | TRPML3 ag conf 23
O=S(=O)(c1cnc(Cl)c(Br)c1)N1CCc2ccccc21	TRPML3 agonist 14 | TRPN1 ag 2 inactive | TRPML3 ag conf 50
O=S(=O)(NC1CCCCCC1)c1cccc2cccnc12	TRPML3 agonist 33 | TRPN1 ag 2 inactive | TRPML3 ag conf 56
O=S(=O)(c1ccc2ccccc2c1)N1CCCCCC1	TRPML3 agonist 81 | TRPN1 ag 2 inactive | TRPML3 ag conf 62
CCOC(=O)C1=C(COC(=O)c2ccc(OC(C)C)cc2)NC(=O)NC1C (stereo not drawn)	none (no result: TRPML3 agonist, zfTRPN1 agonist)
CC(C)=C1C2CCC1C(C(=O)NCc1ccccc1)C2C(=O)O (stereo not drawn)	TRPML3 agonist 18 | TRPN1 ag 2 inactive | TRPML3 ag conf inactive
COc1ccc(OCC(O)Cn2c(=N)n(Cc3ccccc3)c3ccccc32)cc1 (stereo not drawn)	none
